These results are taken from ChEMBL document CHEMBL4765278, “Synthesis of antiplatelet ortho-carbonyl hydroquinones with differential action on platelet aggregation stimulated by collagen or TRAP-6” (Eur J Med Chem, 2020).

Each structure is given as a SMILES string. Calls of active or inactive are those of the source. The calls are words filed in the database; no cut-off is given here. Some results are limits rather than exact numbers.

The nature of series [1]: (§1) Inhibition of collagen-induced platelet aggregation in human platelet preincubated for 5 mins followed by collagen-stimulation and measured after 6 mins by lumi-aggregometric method. It is filed as functional, tissue-based. The method in brief: (§2)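 Light transmission aggregometry of washed human platelets (3x10^8/mL) preincubated 5 min with 2 mM CaCl2 plus compound (0.2 to 200 μM; DMSO 0.2% vehicle). Aggregation induced by TRAP-6 (5 μM) or collagen (1 μg/mL) and followed 6 min. IC50 from dose-response curves, mean ± SEM of three experiments. S.I. = IC50 TRAP-6/IC50 collagen.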

The nature of series [2]: (§3) Inhibition of TRAP6-induced platelet aggregation in human platelet preincubated for 5 mins followed by TRAP6-stimulation and measured after 6 mins by lumi-aggregometric method. It is filed as functional, tissue-based. A digest of the protocol: as §2
Series [3] can be described thus: Selectivity index, ratio of IC50 for inhibition of TRAP6-induced platelet aggregation in human platelet to IC50 for inhibition of collagen-induced platelet aggregation in human platelet. It is filed as functional. The method in brief:
as §2

Series [4] relates to Platelet. Kind of series: Cytotoxicity against human Platelet assessed as increase in LDH leakage at 200 uM after 10 mins by LDH assay. Type of series: cell-based. The method in brief:
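Washed platelets (3x10^8/mL) incubated 10 min at 37°C with compound (200 μM), then centrifuged 800 x g for 8 min. Supernatant LDH kit read at 490 nm; 10% Triton X-100 served as positive control.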

For series [5], the system named is Platelet. Described as §1. Type of series: functional, tissue-based. To be noted: time 11.0 min. A digest of the protocol:
as §2

In series [6] the test system is Platelet. The series is described as follows: Antiplatelet activity in human Platelet assessed as mitochondrial membrane potential loss at 2 to 20 uM by TMRM staining based flow cytometric analysis. To be noted: dose 2-20 µM. It is filed as functional, cell-based. The method in brief: (§4)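 Washed platelets loaded with TMRM (100 nM), then incubated with DMSO 0.2%, compound or FCCP (1 μM) at 37°C for 20 min; ΔΨm by flow cytometry.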

Series [7] relates to Platelet. The series is described as follows: Antiplatelet activity in human Platelet assessed as intracellular calcium level at 2 to 20 uM preincubated for 5 mins and measured for 15 sec by Fluo-3-AM staining based assay. Type of series: functional, cell-based. The conditions noted are these: dose 2-20 µM. A digest of the protocol: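 Washed platelets (5x10^7/mL) loaded with Fluo-3-AM (0.4 μM) for 30 min at RT, then given vehicle (DMSO 0.2%) or compound for 5 min. Baseline recorded 15 s, then FCCP (1 μM) added and read 60 s more by flow cytometry. Expressed relative to control.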

The subject of series [8] is Platelet. Kind of series: Antiplatelet activity in human Platelet assessed as intracellular NADH level at 2 to 20 uM by fluorescence assay. It is filed as functional, cell-based. The conditions noted are these: dose 2-20 µM. A digest of the protocol: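 NAD(P)H autofluorescence in resting washed platelets, excitation 340 nm and emission 428 nm. Mean ± SEM of n=3.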

In series [9] the test system is Platelet. Described as §3. Type of series: functional, tissue-based. The conditions noted are these: time 11.0 min. A digest of the protocol:
as §2

Series [10] concerns Platelet. The series is described as follows: Effect on platelet activation in human collagen/TRAP6-inducrd human Platelet assessed as positive subpopulation cells at 2 to 20 uM by annexin V-FITC staining based flow cytometric analysis. It is filed as functional, tissue-based. To be noted: dose 2-20 µM. A digest of the protocol:
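Washed platelets (3x10^8/mL) preincubated 5 min with 2 mM CaCl2 plus compound and stimulated with collagen + TRAP-6. Diluted in annexin V binding buffer and stained with annexin V-FITC and anti-CD61-PE for 25 min in the dark; flow cytometry.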

The nature of series [11]: Inhibition of collagen-induced platelet aggregation in human platelet preincubated for 5 mins followed by 2 ug/ml collagen-stimulation and measured after 6 mins by lumi-aggregometric method relative to control. It is filed as functional. To be noted: time 11 min. A digest of the protocol:
(§5)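 Washed platelets (3x10^8/mL) preincubated 5 min with 2 mM CaCl2 plus compound, then challenged at maximal agonist level, 10 μM TRAP-6 or 2 collagen as printed. Transmission followed 6 min and compared with DMSO 0.2% control; n=3.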

Series [12] relates to Platelet. The series is described as follows: Antiplatelet activity in human Platelet assessed as intracellular ATP level at 2 to 20 uM by Cell Titer-Glo luminescent cell viability assay. Type of series: functional, cell-based. To be noted: dose 2-20 µM. The method in brief: (§6)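 Intraplatelet ATP in resting washed human platelets measured by CellTiter-Glo luminescence following the kit instructions. Mean ± SEM of n=3 experiments.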

Series [13] relates to Platelet. Kind of series: Antiplatelet activity in human Platelet assessed as inhibition of collagen-induced ATP secretion at 2 to 20 uM by Cell Titer-Glo luminescent cell viability assay. The conditions noted are these: dose 2-20 µM. It is filed as functional, cell-based.
The subject of series [14] is Platelet. Kind of series: Antiplatelet activity in human Platelet assessed as inhibition of collagen-induced p-selectin protein expression at 2 to 20 uM by flow cytometric analysis. Type of series: functional, cell-based. The conditions noted are these: dose 2-20 µM.
The subject of series [15] is Platelet. The series is described as follows: Antiplatelet activity in human Platelet assessed as inhibition of collagen-induced GP2a/3b activation at 2 to 20 uM by flow cytometric analysis. It is filed as functional, cell-based. To be noted: dose 2-20 µM.
A short description of series [16]: Inhibition of TRAP6-induced platelet aggregation in human platelet preincubated for 5 mins followed by 10 uM TRAP6-stimulation and measured after 6 mins by lumi-aggregometric method relative to control. It is filed as functional. The conditions noted are these: time 11 min. The method in brief: as §5
For series [17], the system named is Platelet. The series is described as follows: Antiplatelet activity in human Platelet assessed as ROS production at 2 to 20 uM by DHE staining based flow cytometric analysis. Type of series: functional, cell-based. The conditions noted are these: dose 2-20 µM. A digest of the protocol:
(§7)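 Washed human platelets (5x10^7/mL) exposed to compounds with 10 μM dihydroethidium for 20 min at 37°C; ROS read by flow cytometry. Mean ± SEM of three experiments.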

Series [18] deals with Platelet. Kind of series: Antiplatelet activity in human Platelet assessed as inhibition of TRAP6-induced p-selectin protein expression at 2 to 20 uM by flow cytometric analysis. Type of series: functional, cell-based. To be noted: dose 2-20 µM.
Series [19] concerns Platelet. Kind of series: Antiplatelet activity in human Platelet assessed as inhibition of TRAP6-induced GP2a/3b activation at 2 to 20 uM by flow cytometric analysis. Type of series: functional, cell-based. To be noted: dose 2-20 µM.
Series [20] deals with Platelet. The series is described as follows: Antiplatelet activity in human Platelet assessed as mitochondrial membrane potential loss at 20 uM by TMRM staining based flow cytometric analysis. Type of series: functional, cell-based. The method in brief: as §4
The test system of series [21] is Platelet. Kind of series: Antiplatelet activity in human Platelet assessed as inhibition of TRAP6-induced ATP secretion at 2 to 20 uM by Cell Titer-Glo luminescent cell viability assay. It is filed as functional, cell-based. To be noted: dose 2-20 µM.
The subject of series [22] is Platelet. The series is described as follows: Antiplatelet activity in human Platelet assessed as decrease in intracellular ATP level at 20 uM by Cell Titer-Glo luminescent cell viability assay. Type of series: functional, cell-based. The method in brief:
as §6

In series [23] the test system is Platelet. Kind of series: Antiplatelet activity in human Platelet assessed as increase in ROS production at 20 uM by DHE staining based flow cytometric analysis. It is filed as functional, cell-based. A digest of the protocol:
as §7

Series [24] deals with Platelet. Kind of series: Antiplatelet activity in human Platelet assessed as inhibition of TRAP6-induced CD63 expression at 2 to 20 uM by flow cytometric analysis. It is filed as functional, cell-based. To be noted: dose 2-20 µM.

Consider `CCCSc1nc(N[C@@H]2C[C@H]2c2ccc(F)c(F)c2)c2nnn([C@@H]3C[C@H](OCCO)[C@@H](O)[C@H]3O)c2n1` [TICAGRELOR], for which the IC50 was found to be 2 µM in series [1] and 4 µM in [2]. The “Ratio IC50” value in [3] is 2.

Consider `CC1C=CC(COC(=O)C2CCCCC2)c2c(O)c3c(c(O)c21)C(=O)C=CC3(C)C` (stereo not given), for which the IC50 in series [1] and in series [2] was greater than 100 µM in each case. Besides, the Activity entry in series [4] is listed as “Non-Toxic”.

In the case of `CC1C=CC(COC(=O)C2CCCCC2)c2c(O)c3c(c(O)c21)C(C)(C)C=CC3=O` (stereo not given), the 50% inhibitory concentration (IC50) in series [1] and in series [2] was greater than 100 µM throughout. Besides, in [4], the Activity result was “Non-Toxic”.

Take `CCCCCCCC1=CC(C)(C)c2c(O)ccc(O)c2C1=O`: in series [4], the Activity result is given as “Toxic”.

Regarding `CC1(C)C=CC(=O)c2c(O)ccc(O)c21`, the half-maximal inhibitory concentration (IC50) in [1] is 14.3 µM; in series [2] it was greater than 100 µM. Besides, in series [3], the “Ratio IC50” value came to 7. The Activity result in series [4] is “Non-Toxic”.

In the case of `CCCCCCC1=CC(C)(C)c2c(O)ccc(O)c2C1=O`, the Activity result in series [4] was “Toxic”.

Consider `CCC1(CC)C=CC(=O)c2c(O)ccc(O)c21`, for which the IC50 in series [1] was found to be 35.3 µM; in series [2], 31.9 µM. Besides, in series [3], the “Ratio IC50” value is 0.9. Also, the Activity entry in series [4] was “Non-Toxic”.

Take `Cc1c(C)c(O)c2c(c1O)C(=O)C=CC2(C)C`: the IC50 in series [1] is 12 µM; in series [2], greater than 100 µM. Also, the “Ratio IC50” value in [3] was 8.35. In addition, the Activity entry in [4] was “Non-Toxic”.

Turning to `O=C1C=CC2(CCCC2)c2c(O)c3c(c(O)c21)CC=CC3`, the half-maximal inhibitory concentration (IC50) was 25.5 µM in series [1] and greater than 100 µM in [2]. The “Ratio IC50” value in series [3] turned out to be 3.92. In addition, the Activity entry in series [4] is reported as “Non-Toxic”.

Consider `O=C1C=CC2(CCCC2)c2c(O)ccc(O)c21`, for which the inhibition entry in series [5] and in series [9] was “Dose-dependent effect” each time. Also, the 50% inhibitory concentration (IC50) was 1.77 µM in [1] and greater than 100 µM in [2]. Further, the outcome in series [6], in series [7], in [8], in [10], in [12] and in [17] was inactive. In addition, in [3], the “Ratio IC50” value is listed as 56.5. Also, the “inhibition (INH)” value in series [11] and in [16] was 100% throughout. The inhibition entry in series [13], in series [14] and in series [15] was “Active” in each case. Moreover, the Activity entry in [4] was “Non-Toxic”.

Turning to `CC1C=CC(CO)c2c(O)c3c(c(O)c21)C(C)(C)C=CC3=O` (stereo not given), the IC50 came out at 11.5 µM in series [1] and 15.8 µM in series [2]. Further, the “Ratio IC50” value in series [3] was 1.37. In addition, the Activity entry in series [4] was “Non-Toxic”.

With `CC1C=CC(CO)c2c(O)c3c(c(O)c21)C(=O)C=CC3(C)C` (stereo not given), the concentration for half-maximal inhibition (IC50) in series [1] was 4.38 µM; in [2] it was greater than 100 µM. Further, the “Ratio IC50” value in series [3] is given as 22.83. The Activity entry in series [4] is listed as “Non-Toxic”.

For `CCC1(CC)C=CC(=O)c2c(O)c3c(c(O)c21)CC=CC3`, the inhibition entry in series [18], in [19], in series [21] and in [24] was “Active” each time. Moreover, the inhibition result in series [5] and in series [9] was “Dose-dependent effect” in each case. In addition, the figures for the half-maximal inhibitory concentration (IC50) in series [1] and in [2] were 17.1 µM and 11.9 µM, respectively. Besides, the result in [7], in series [8] and in [10] was inactive. The “Ratio IC50” value in [3] came out at 0.69. Moreover, the outcome in series [20], in [22] and in [23] was Active. In addition, the “inhibition (INH)” value in [11] and in series [16] was 100% each time. The Activity entry in series [4] is listed as “Non-Toxic”.

As to `CC1(C)C=CC(=O)c2c(O)c3c(c(O)c21)CC=CC3`, the IC50 in series [1] was 20.6 µM; in [2], greater than 100 µM. Moreover, the “Ratio IC50” value in series [3] is recorded as 4.86. Also, the Activity entry in series [4] is recorded as “Non-Toxic”.

Turning to `CCCCCC1=CC(C)(C)c2c(O)ccc(O)c2C1=O`, the Activity result in series [4] was “Toxic”.
